Reference: ChEMBL document CHEMBL1133652, “Selective protection and functionalization of morphine: synthesis and opioid receptor binding properties of 3-amino-3-desoxymorphine derivatives” (J Med Chem, 2000)

Columns and labels:
[1] = biological target: Kappa-type opioid receptor (Cavia porcellus, UniProt P41144); assay: Binding affinity to displace radioligand [3H]U-69593 on Opioid receptor kappa 1 in guinea pig membranes.; format: cell membranes
Mu-type opioid receptor [2] = biological target: T1, Mu-type opioid receptor (Cavia porcellus, UniProt P97266); assay: (§1) Binding affinity to displace radioligand [3H]DAMGO on Opioid receptor mu 1 in guinea pig membranes.; format: cell membranes
T1 sequence (P97266 whole entry): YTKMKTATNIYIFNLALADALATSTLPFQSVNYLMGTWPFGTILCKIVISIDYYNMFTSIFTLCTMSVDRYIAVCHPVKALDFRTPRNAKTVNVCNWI

[3] = Inhibition of adenylyl cyclase activity in membranes of the human SH-SY5Y neuroblastoma cell line.; format: functional, cell-based; design: concentration or dose not given beside the values; conditions: concentration not given here
In short: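 SH-SY5Y membranes (50 µg protein) incubated 15 min at 30 °C with compound at 10 µM final. The mix held 20 mM HEPES pH 7.4, creatine phosphokinase/phosphocreatine, 1 mM phenanthroline, 60 µM IBMX, 0.1 mM GTP and 0.1 mM ATP. Stopped with perchloric acid and neutralized. cAMP measured by [3H]cAMP kit. Reported as % inhibition of basal activity, duplicate, repeated at least three times.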

Mu-type opioid receptor [4] = biological target: T1, Mu-type opioid receptor; assay: as §1; format: cell membranes; remark: listed apart in the source
In short: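 Guinea pig brain membranes (500 µg protein) incubated with 12 concentrations of compound and 0.25 nM [3H]DAMGO in 50 mM Tris-HCl pH 7.5, 25 °C, 60 min. Nonspecific binding with 10 µM naloxone. Filtration, washes in cold Tris, scintillation counting. IC50 by log-probit least-squares fit, converted to Ki (Cheng-Prusoff). At least three experiments in triplicate, mean ± SE.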

[5] = Binding affinity to displace radioligand [3H]naltrindole on Opioid receptor delta 1 in guinea pig membranes.

Sequence of Kappa-type opioid receptor (P41144 whole entry): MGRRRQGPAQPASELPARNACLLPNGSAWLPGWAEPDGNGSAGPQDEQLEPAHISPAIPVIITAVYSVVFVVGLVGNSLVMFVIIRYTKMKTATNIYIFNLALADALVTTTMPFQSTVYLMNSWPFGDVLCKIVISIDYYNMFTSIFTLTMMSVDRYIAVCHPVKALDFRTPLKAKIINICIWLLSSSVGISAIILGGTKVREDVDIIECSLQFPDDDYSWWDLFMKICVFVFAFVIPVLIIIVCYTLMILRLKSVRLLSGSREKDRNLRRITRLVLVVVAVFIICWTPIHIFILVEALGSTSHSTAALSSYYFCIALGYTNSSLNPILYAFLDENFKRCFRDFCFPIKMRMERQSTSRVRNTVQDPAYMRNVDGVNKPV

SMILES | Ki [1] | Ki (Mu-type opioid receptor [2]) | inhibition [3] | Ki (Mu-type opioid receptor [4]) | Ki [5]
C[C@H]1[C@H]2Cc3ccc(N)cc3[C@@]1(C)CCN2CC1CC1 | 1.2 nM | 1.8 nM |  |  | 
CN1CC[C@]23c4c5ccc(NCc6ccccc6)c4O[C@H]2[C@@H](O)C=C[C@H]3[C@H]1C5 | 3400 nM | 33 nM | 17% |  | 
CN(C)c1ccc2c3c1O[C@H]1[C@@H](O)C=C[C@H]4[C@@H](C2)N(C)CC[C@@]341 | 290 nM | 240 nM | 13% |  | 
CNc1ccc2c3c1O[C@H]1[C@@H](O)C=C[C@H]4[C@@H](C2)N(C)CC[C@@]341 | 2800 nM | 63 nM | 29% |  | 
C[C@@H](NC(=O)[C@@H](N)Cc1ccc(O)cc1)C(=O)NCC(=O)N(C)[C@@H](Cc1ccccc1)C(=O)NCCO |  |  | 58% |  | 
CN1CC[C@]23c4c5ccc(N)c4O[C@H]2[C@@H](O)C=C[C@H]3[C@H]1C5 | 740 nM |  | 26% | 53 nM | 
CN1CC[C@]23c4c5ccc(Nc6ccccc6)c4O[C@H]2[C@@H](O)C=C[C@H]3[C@H]1C5 | 240 nM | 59 nM | 44% |  | 
C[C@H]1[C@H]2Cc3ccc(Nc4ccccc4)cc3[C@@]1(C)CCN2CC1CC1 |  |  |  |  | 5.2 nM
